# Measurements reported in ChEMBL document CHEMBL1124287, “Imidazole-pyridine bioisosterism: comparison of the inotropic activities of pyridine- and imidazole-substituted 6-phenyldihydropyridazinone cardiotonics” (1988).
# Assays:
# Canis familiaris [1] = assay: Percent increase in heart rate was measured in anesthetized dogs; type: functional, Canis lupus familiaris
# Outline: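 Heart rate taken from a cardiometer triggered by the femoral arterial pressure pulse, in pentobarbital-anesthetized (35 mg/kg iv), ventilated mongrel dogs (7–14 kg). Escalating iv log doses at 5-min intervals. Reported as percent change from control at the inotropic ED50 dose.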
# Canis familiaris [2] = assay: Heart contractility was measured in anesthetized dogs (iv); type: functional; settings: Canis lupus familiaris
# Outline: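 Mongrel dogs of either sex (7–14 kg), pentobarbital-anesthetized (35 mg/kg iv), ventilated, kept at 37–38 °C. Right-ventricular Walton-Brodie strain-gauge arch at 50 g tension. Increasing log doses given iv via femoral vein at 5-min intervals, peak response recorded. ED50 (dose for 50% contractility rise) by linear regression, mean ± SEM. Separate animal group per drug.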
# Canis familiaris [3] = assay: Percent decrease in mean arterial blood pressure was measured in anesthetized dogs; type: functional, Canis lupus familiaris
# Outline: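 Pentobarbital-anesthetized (35 mg/kg iv), ventilated mongrel dogs of either sex (7–14 kg). Mean arterial pressure recorded via femoral arterial catheter and pressure transducer. Log doses given iv at 5-min intervals. Value is percent change from control at the inotropic ED50 dose.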
SMILES,Increase in HR (Canis familiaris [1]) [%],ED50 (Canis familiaris [2]) [mg/kg],Decrease in MAP (Canis familiaris [3]) [%]
O=C1CCC(c2ccc(-c3ccncc3)cc2)=NN1,19.1,0.146,29.9
O=C1CCC(c2ccc(-c3cccnc3)cc2)=NN1,7.5,0.0194,12.7
O=C1CCC(c2ccc3c(c2)CCC(=O)N3)=NN1,13.2,0.0032,16.1
O=C1CCC(c2ccccc2)=NN1,39.1,6.33,24.9
O=C1CCC(c2ccc(-c3ccccc3)cc2)=NN1,18.8,0.513,20.9
CC(=O)Nc1ccc(C2=NNC(=O)CC2)cc1,8.8,0.0113,15.1
O=C1CCC(c2ccc3c(c2)CCCN3)=NN1,37,–,12
O=C1CCC(c2ccc(-n3ccnc3)cc2)=NN1 [IMAZODAN],16.9,0.0501,28.4
